# Data taken from publication PMC13435124 (The FASEB Journal, 2026).
# Entries after “also recorded” stand apart in the source; their conditions may differ.
# What was measured:
# [1] = tested on: AKT/GSK3β signaling in N2a-APPswe cells; test: AKT and GSK3β phosphorylation, western blot; format: cell-based, mouse; details: 250 μM, 30 min
# Method in brief: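 Murine N2a-APPswe cells exposed to test compound at 250 μM for 5, 15 or 30 min; basal pAKT in untreated N2a-wt and N2a-APPswe read at 30 min. Protein by BCA; lysates denatured 5 min at 95°C. Membranes blocked 1 h RT in 5% BSA for phospho-proteins, primaries 1:1000 overnight at 4°C, HRP secondaries 1 h RT.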
# [2] = tested on: HMOX1 in N2a-APPswe cells; test: HMOX1 protein levels, western blot; format: cell-based, mouse; details: 250 μM, 24 h, vs control
# Method in brief: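 N2a-APPswe cells treated 24 h with test compound at 250 μM. HMOX1 detected by western blot after milk blocking 1 h RT; anti-HMOX1 1:1000 in 5% BSA/TBS-T overnight at 4°C, then HRP secondary 1 h RT.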
# [3] = tested on: BV-2 cells exposed to LPS; test: Nos2 and Il-1β mRNA in LPS-stimulated microglia, real-time RT-PCR; format: cell-based, mouse; details: BV-2, 250 μM, LPS 50 ng/mL, 18 h
# Method in brief: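 BV-2 cells given test compound at 250 μM, LPS 50 ng/mL added 30 min later, incubated 18 h. Nos2 and Il-1β mRNA measured by real-time RT-PCR. Mean ± SEM of four independent experiments, relative to untreated control.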
# [4] = tested on: BV-2 cells exposed to LPS; test: Nitric oxide production; format: cell-based, mouse; details: BV-2, 250 μM, LPS 50 ng/mL, 24 h
# Method in brief: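 BV-2 microglia given test compound at 250 μM, then LPS 50 ng/mL 30 min later, for 24 h. Nitrite measured in supernatants by Griess assay at 550 nm against a sodium nitrite standard curve. Mean ± SEM of four independent experiments, relative to untreated control.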
# N2a-APPswe cells = test: Nrf2 silencing; format: cell-based, mouse
# N2a-wt cells = test: Cell metabolism, Alamar Blue; format: cell-based, mouse; details: 24 h, Alamar Blue (Figure S1A)
# Method in brief: (§1)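 Cells exposed 24 h to test compound at 500, 250, 100, 50 or 5 μM, DMSO final up to 0.1% v/v. Resazurin 50 μM in PBS added 3 h before the end. Absorbance read at 570 nm with 620 nm reference. Highest nontoxic concentration chosen from metabolic capacity.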
# BV-2 cells = test: Cell metabolism, Alamar Blue; format: cell-based, mouse; details: 24 h, Alamar Blue (Figure S1B)
# Method in brief: as §1
# [5] = tested on: Nrf2 activation in KeratinoSens cells; test: KeratinoSens reporter gene assay; format: cell-based; details: 6 h; Iso 250 μM, DMF 50 μM
# Method in brief: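 KeratinoSens ARE-luciferase cells (passage ≤22) plated at 1.0 × 10^4 per well in triplicate; after 24 h switched to DMEM with 1% FBS, no geneticin. Wortmannin 500 nM added 1 h before test compound at 250 μM; DMF 50 μM as positive control; DMSO ≤0.1%. After 6 h, Alamar Blue (4 h, 37°C), then luciferase read as fold over DMSO. Three independent experiments in triplicate.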
# [6] = Blood-brain barrier permeability, PAMPA with 2% porcine polar brain lipid; format: in vitro ADME; details: 150 μg/mL, 16 h, cut-off 2.0 × 10^−6 cm s^−1 (Figure S4)
# Method in brief: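 PAMPA blood–brain barrier model using membranes with 2% (w/v) porcine polar brain lipid. Permeability given as experimental Papp in cm/s. Mean of three independent experiments, each run in duplicate.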
# BACE1 = BACE1 (Homo sapiens, UniProt P56817); test: BACE1 activity assay; format: biochemical; details: cell-free, tested at 50, 100 and 250 μM (Table S1)
# WT female mice = test: Safety: histopathology and serum biochemistry after 1 month intranasal dosing; format: in vivo, mouse; details: intranasal 100 mg/kg
# Method in brief: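 11-month-old WT females given intranasal PBS or test compound at 100 mg/kg for 1 month. Histopathology of heart, hippocampus, lung, liver and kidney. Serum GOT, GGT, ALP, albumin, creatinine and urea reported as mg/dL or IU/L.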
# APP/PS1 female mice [7] = test: Behavioral tests in 6-month-old females; format: in vivo, mouse; details: intranasal 50 mg/kg, 1 month
# APP/PS1 female mice [8] = test: Brain protein levels of 6-month-old females, western blot; format: in vivo, mouse; details: 50 mg/kg, 1 month
# Method in brief: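 Females received PBS or test compound at 50 mg/kg (APP/PS1 only) intranasally for 1 month. Brain hAPP, BACE1, iNOS, pro-IL-1β, HMOX1 and p44/42 MAPK assessed by western blot, with milk or BSA (phospho) blocking 1 h RT. Mean ± SEM of five animals; one-way ANOVA with Dunnett's or Tukey's test, p < 0.05.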
# APP/PS1 male mice = test: Novel object recognition test; format: in vivo, mouse; details: APP/PS1 males, 100 mg/kg, 1 month
# Method in brief: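 Behavioural testing in 10-month-old APP/PS1 and WT littermate males, randomised n = 5 per group. Intranasal PBS or test compound at 100 mg/kg for 1 month. Distance travelled also recorded.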
# WT and APP/PS1 male mice = test: Hippocampal gene expression, real-time RT-PCR; format: in vivo, mouse
# Method in brief: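 Hippocampi of 11-month-old WT and APP/PS1 males after 1 month of intranasal PBS or test compound at 100 mg/kg. hAPP, Bace1, Il-1β, Iba1, Trem2, Hmox1, Ppargc1α and Bdnf mRNA measured by real-time RT-PCR.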
# [9] = source not given; cited from earlier work
# [10] = APP/PS1 + Iso vs APP/PS1, 100 mg/kg, 1 month
# [11] = APP/PS1 males, 100 mg/kg, 1 month
# [12] = WT and APP/PS1 males, 100 mg/kg, 1 month, not significant
# BACE1, sequence (P56817 46-457 limits assumed): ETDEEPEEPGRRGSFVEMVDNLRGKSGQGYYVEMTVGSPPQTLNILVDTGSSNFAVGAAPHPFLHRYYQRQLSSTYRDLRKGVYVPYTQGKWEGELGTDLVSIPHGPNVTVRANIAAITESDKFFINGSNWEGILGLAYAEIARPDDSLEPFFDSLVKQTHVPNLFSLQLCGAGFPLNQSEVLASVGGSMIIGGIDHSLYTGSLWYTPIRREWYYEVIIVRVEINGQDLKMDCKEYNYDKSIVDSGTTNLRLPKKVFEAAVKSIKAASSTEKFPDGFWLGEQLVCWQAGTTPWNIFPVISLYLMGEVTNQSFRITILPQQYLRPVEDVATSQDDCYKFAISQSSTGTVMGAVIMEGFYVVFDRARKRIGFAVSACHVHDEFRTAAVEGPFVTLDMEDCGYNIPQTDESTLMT
smiles,measurement,setting,value
"CC=Cc1ccc(O)c(OC)c1 [Iso, 2‐methoxy‐4‐(prop‐1‐en‐1‐yl) phenol]",AKT phosphorylated levels,[1],AKT activation
same,GSK3β phosphorylated (Ser9) levels,[1],GSK3β inactivation
same,HMOX1 protein levels,[2],significant increase
same,LPS-induced Il-1β gene expression,[3],reduced
same,LPS-induced Nos2 gene expression,[3],reduced
same,LPS-triggered nitrite production,[4],significantly decreased
same,Aβ40 peptide levels,"N2a-APPswe cells; not transfected N2a-APPswe, silencing experiment set, 24 h",significantly decreased
same,Aβ40 levels in Nrf2-silenced cells,"N2a-APPswe cells; siNrf2 + Iso, N2a-APPswe, 36 h after transfection",further decreased
same,highest nontoxic concentration tested,N2a-wt cells,250 µM
same,highest nontoxic concentration tested,BV-2 cells,250 µM
same,Nrf2 activation (luciferase induction),[5],induced Nrf2 activation
same,BBB permeability (PAMPA Papp),[6],could cross the BBB
same,BACE1 activity,BACE1,inhibited
same,LDL cholesterol,WT female mice; 11-month-old WT females,reduction
same,hippocampus histopathology,WT female mice; WT females,Increased cell activation
same,kidney histopathology,WT female mice; WT females,cellular eosinophilia and tubular epithelial hypertrophy
same,liver histopathology (hepatic steatosis seen in VEH),WT female mice; WT females,also maintained
same,serum albumin,WT female mice; WT females,no alterations were detected
same,serum alkaline phosphatase (ALP),WT female mice; WT females,no alterations were detected
same,serum creatinine,WT female mice; WT females,no alterations were detected
same,serum gamma-glutamyl transferase (GGT),WT female mice; WT females,no alterations were detected
same,serum glutamic oxaloacetic transaminase (GOT),WT female mice; WT females,no alterations were detected
same,serum urea,WT female mice; WT females,no alterations were detected
same,heart histopathology,"WT female mice; WT females, vs VEH",No histopathological changes were observed
same,"behavior (hot plate, open field, fear conditioning)",APP/PS1 female mice [7],no relevant behavioral alterations were observed
same,decrease in brain p44/42 MAPK phosphorylated levels,APP/PS1 female mice [8]; 6-month-old APP/PS1 females,reverted
same,increase in brain HMOX1 protein levels,"APP/PS1 female mice [8]; 6-month-old APP/PS1 mice, p = 0.068",1.5 fold
same,brain APP protein levels,APP/PS1 female mice [8]; 6-month-old mice,not altered
same,percentage of investigations in the novel object (decreased in APP/PS1 VEH),APP/PS1 male mice,reverted
same,recognition index (lowered in APP/PS1 VEH),APP/PS1 male mice,reversed
same,decrease in Bdnf gene of APP/PS1 mice,WT and APP/PS1 male mice; [10],reversed
same,reduction in Ppargc1α mRNA levels of APP/PS1 mice,WT and APP/PS1 male mice; [10],reversed
same,Iba1 expression in hippocampus,WT and APP/PS1 male mice; [11],increased
same,h-APP gene expression in hippocampus,WT and APP/PS1 male mice; [11],not affected
same,increase in Trem2 gene expression (trend),WT and APP/PS1 male mice; [11],1.6 fold
same,reduction of Bace1 mRNA levels,"WT and APP/PS1 male mice; Iso-treated 11-month-old animals, 100 mg/kg, not significant",~ 4 fold
same,Bace1 mRNA levels in hippocampus,WT and APP/PS1 male mice; [12],clear tendency toward a reduction
same,Il1β mRNA levels in hippocampus,WT and APP/PS1 male mice; [12],clear tendency toward a reduction; also recorded: markedly reduced
same,Trem2 mRNA levels in hippocampus,"WT and APP/PS1 male mice; WT males, 100 mg/kg, 1 month",decreased
same,Hmox1 expression in hippocampus,"WT and APP/PS1 male mice; both WT and APP/PS1 males, 100 mg/kg, 1 month",increased
same,octanol-water partition coefficient (logP),[9],3.04
